In brackets after ≈: the same amount, converted by molar mass.

The values that follow come from ChEMBL document CHEMBL4414555, “Constituents from Nauclea latifolia with Anti-Haemophilus influenzae Type b Inhibitory Activities” (2019).

Common to all, as to format: functional
For test [1], the system named is Haemophilus influenzae. Nature of the test: Antibacterial activity against Haemophilus influenzae type b ATCC 49247 incubated for 24 hrs by M7-A9 microdilution method. To be noted: type b ATCC 49247, 24 h. The method, boiled down:
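CLSI M7-A9 broth microdilution against H. influenzae ATCC 49247. Compounds held as 2 mg/mL DMSO stocks, diluted 2-fold in Mueller–Hinton broth across 50 to 0.1 μg/mL. Wells received inoculum standardized to 0.5 McFarland and were run in triplicate. After 24 h at 37 °C, MIC taken as the lowest concentration preventing visible turbidity. Ciprofloxacin served as positive control.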

Test [2] has as its system Haemophilus influenzae. Put plainly: Bactericidal activity against Haemophilus influenzae type b ATCC 49247 incubated for 24 hrs followed by transferring to freshly prepared broth medium and measured after 24 hrs by M7-A9 microdilution method. To be noted: type b ATCC 49247, 24 h.
In test [3] the test system is Haemophilus influenzae. Put plainly: Ratio of MBC to MIC for Haemophilus influenzae type b ATCC 49247 by M7-A9 microdilution method.

`C[C@@H]1CC[C@]2(C(=O)O)CC[C@]3(C)C(=CC[C@@H]4[C@@]5(C)CC[C@H](O)C(C)(C)[C@@H]5CC[C@]43C)[C@@H]2[C@]1(C)O` [POMOLIC ACID] came in with an MIC in the test on Haemophilus influenzae [1] of 18.8 µg/mL (≈ 39.8 µM). For the same compound, the MBC in the test on Haemophilus influenzae [2] came out at 50 µg/mL (≈ 106 µM). Further, the Ratio with Haemophilus influenzae [3] is given as 2.7.

In the case of `C[C@H]1OC=C2C(=O)N3CCc4c([nH]c5ccccc45)[C@@H]3C[C@H]2[C@@H]1C=O`, the MIC in the test on Haemophilus influenzae [1] worked out at 3.1 µg/mL (≈ 9.22 µM). In the test with Haemophilus influenzae [2], this compound registered an MBC of 12.5 µg/mL (≈ 37.2 µM). Besides, the Ratio in the test with Haemophilus influenzae [3] turned out to be 4.

`C/C=C1/COC(=O)[C@H]2C(=O)N3CCc4c([nH]c5ccccc45)[C@@H]3C[C@@H]12` displayed an MIC against Haemophilus influenzae [1] of 4.7 µg/mL (≈ 14 µM). Moreover, the MBC in the test with Haemophilus influenzae [2] is 12.5 µg/mL (≈ 37.2 µM). Moreover, the Ratio with Haemophilus influenzae [3] amounted to 2.7.

`C[C@@H]1CC[C@]2(C(=O)O)CC[C@]3(C)C(=CC[C@@H]4[C@@]5(C)CC[C@@H]6OC([C@H]7[C@@H]8C[C@H]9c%10[nH]c%11ccccc%11c%10CCN9C(=O)C8=CO[C@@H]7C)OC[C@]6(CO)[C@@H]5CC[C@]43C)[C@@H]2[C@]1(C)O` (some centres undefined) came in with an MIC in the test on Haemophilus influenzae [1] of 25 µg/mL (≈ 30.4 µM). Also, the MBC in the test with Haemophilus influenzae [2] came to 50 µg/mL (≈ 60.7 µM). Besides, the Ratio with Haemophilus influenzae [3] is reported as 2.

In the test with Haemophilus influenzae [1], `O=C(O)c1cn(C2CC2)c2cc(N3CCNCC3)c(F)cc2c1=O` [CIPROFLOXACIN] displayed an MIC of 1.6 µg/mL (≈ 4.83 µM). Moreover, the MBC in the test with Haemophilus influenzae [2] worked out at 1.6 µg/mL (≈ 4.83 µM). Moreover, the Ratio with Haemophilus influenzae [3] is 1.

As for `C/C=C1/CO[C@H](O)[C@H]2C(=O)N3CCc4c([nH]c5ccccc45)[C@@H]3C[C@@H]12`, the MIC with Haemophilus influenzae [1] turned out to be 4.7 µg/mL (≈ 13.9 µM). This compound also showed an MBC in the test with Haemophilus influenzae [2] of 12.5 µg/mL (≈ 36.9 µM). The Ratio in the test on Haemophilus influenzae [3] amounted to 2.7.

Turning to `CC1(C)CC[C@]2(C(=O)O)CC[C@]3(C)C(=CC[C@@H]4[C@@]5(C)CC[C@H](O)[C@@](C)(CO)[C@@H]5[C@H](O)C[C@]43C)[C@@H]2C1`, the MIC with Haemophilus influenzae [1] is 18.8 µg/mL (≈ 38.5 µM). This compound returned an MBC with Haemophilus influenzae [2] of 50 µg/mL (≈ 102 µM). In the test on Haemophilus influenzae [3], the Ratio is 2.7.

The compound `CC(O)c1coc2c(=O)n3c(cc12)-c1[nH]c2ccccc2c1CC3` (centres undefined) yielded an MIC against Haemophilus influenzae [1] of 25 µg/mL (≈ 78 µM). The MBC against Haemophilus influenzae [2] came out at 50 µg/mL (≈ 156 µM). Also, the Ratio in the test on Haemophilus influenzae [3] was 2.

Compound `C[C@H]1[C@H](C)CC[C@]2(C(=O)O)CC[C@]3(C(=O)O)C(=CC[C@@H]4[C@@]5(C)CCC(=O)C(C)(C)[C@@H]5CC[C@]43C)[C@H]12` came in with an MIC in the test with Haemophilus influenzae [1] of 18.8 µg/mL (≈ 38.8 µM). The compound further registered an MBC in the test with Haemophilus influenzae [2] of 50 µg/mL (≈ 103 µM). The Ratio in the test with Haemophilus influenzae [3] is reported as 2.7.

The compound `C/C=C(/C=O)c1cc2n(c(=O)c1O)CCc1c-2[nH]c2ccccc12` displayed an MIC against Haemophilus influenzae [1] of 50 µg/mL (≈ 156 µM). In the test on Haemophilus influenzae [2], this compound registered an MBC of more than 50 µg/mL. Besides, the Ratio in the test on Haemophilus influenzae [3] was more than 1.

As for `CC1(C)CC[C@]2(C(=O)O)CC[C@]3(C)C(=CC[C@@H]4[C@@]5(C)CC[C@H](O)[C@@](C)(CO)[C@@H]5[C@H](O)C[C@]43C)[C@@H]2[C@@H]1O`, the MIC against Haemophilus influenzae [1] amounted to 18.8 µg/mL (≈ 37.2 µM). This compound also returned an MBC in the test on Haemophilus influenzae [2] of 50 µg/mL (≈ 99.1 µM). In the test with Haemophilus influenzae [3], the Ratio is recorded as 2.7.

In the test with Haemophilus influenzae [1], `C[C@H]1[C@H](C)CC[C@]2(C(=O)O)CC[C@]3(C(=O)O)C(=CC[C@@H]4[C@@]5(C)CC[C@H](O)C(C)(C)[C@@H]5CC[C@]43C)[C@H]12` returned an MIC of 25 µg/mL (≈ 51.4 µM). This compound showed an MBC with Haemophilus influenzae [2] of more than 50 µg/mL. For the same compound, the Ratio with Haemophilus influenzae [3] is on record as more than 2.

For the compound `COC(OC)[C@H]1[C@@H]2C[C@H]3c4[nH]c5ccccc5c4CCN3C(=O)C2=CO[C@@H]1C`, the MIC against Haemophilus influenzae [1] was determined as 50 µg/mL (≈ 131 µM). The MBC with Haemophilus influenzae [2] is more than 50 µg/mL. Besides, the Ratio in the test with Haemophilus influenzae [3] is reported as more than 1.
